Test results from ChEMBL document CHEMBL3872252, “New bithiazolyl hydrazones: Novel synthesis, characterization and antitubercular evaluation” (Bioorg Med Chem Lett, 2017).
In brackets after ≈: the same amount, converted by molar mass.

Tests used:
[1] = Selectivity index, ratio of GI50 for human THP1 cells to MIC90 for Mycobacterium tuberculosis H37Ra ATCC 25177 active stage; assay type: toxicity, cell-based, THP-1; details: read-out: Selectivity Index
How it was run: (§1)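 Cytotoxicity was measured on human MCF-7, HCT116 and THP-1 cells by MTT assay, with paclitaxel as reference. GI50 is the concentration inhibiting 50% of cell growth. The selectivity index is GI50 for the given cell line divided by MIC90 for the given mycobacterial strain and stage.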

[2] = Selectivity index, ratio of GI50 for human MCF7 cells to MIC90 for Mycobacterium tuberculosis H37Ra ATCC 25177 dormant stage; assay type: toxicity, cell-based; details: read-out: Selectivity Index
How it was run: (§2)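 Cytotoxicity was measured on human MCF-7, HCT116 and THP-1 cells by MTT assay, with paclitaxel as reference. The selectivity index is GI50 for the given cell line divided by MIC90 for the given mycobacterial strain and stage.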

Pseudomonas aeruginosa [3] = assay: Growth inhibition of Pseudomonas aeruginosa at 10 ug/ml; assay type: functional; details: read-out: GI
Escherichia coli [4] = assay: Growth inhibition of Escherichia coli at 3 ug/ml; assay type: functional; details: read-out: GI
How it was run: (§3)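 Screened against Gram-negative E. coli and P. aeruginosa and Gram-positive S. aureus and B. subtilis. Compound was tested at 3 µg/ml, and the read-out is percent growth inhibition.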

[5] = Antitubercular activity against Mycobacterium tuberculosis H37Ra ATCC 25177 active stage measured on day 8 by XTT reduction menadione based two-fold dilution assay; assay type: functional; details: ATCC 25177, 192 h
How it was run: (§4)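 M. tuberculosis H37Ra ATCC 25177 was exposed to 0.7–100 μg/mL in two-fold steps (0.7, 1.5, 3.1 … 100). Active stage was read after 8 days and dormant stage after 12 days of incubation. Inhibition was read by XTT reduction menadione assay (XRMA), absorbance 470 nm. MIC90 is the concentration giving ≥90% inhibition (µg/mL).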

Bacillus subtilis [6] = assay: Growth inhibition of Bacillus subtilis at 30 ug/ml; assay type: functional; details: read-out: GI
[7] = Selectivity index, ratio of GI50 for human HCT116 cells to MIC90 for Mycobacterium bovis BCG ATCC 35743 dormant stage; assay type: toxicity, cell-based, HCT-116; details: read-out: Selectivity Index; how it was run: as §2
[8] = Antitubercular activity against Mycobacterium tuberculosis H37Ra ATCC 25177 active stage infected in human THP1 cells measured on day 8 by nitrate reductase assay; assay type: functional, THP-1; details: ATCC 25177, 192 h
Pseudomonas aeruginosa [9] = assay: Growth inhibition of Pseudomonas aeruginosa at 3 ug/ml; assay type: functional; details: read-out: GI; how it was run: as §3
[10] = Antitubercular activity against Mycobacterium bovis BCG ATCC 35743 dormant stage measured on day 12 by nitrate reductase based two-fold dilution assay; assay type: functional, Mycobacterium bovis BCG str. ATCC 35743; details: Mycobacterium tuberculosis variant bovis BCG, ATCC 35743, 288 h
[11] = Selectivity index, ratio of GI50 for human HCT116 cells to MIC90 for Mycobacterium tuberculosis H37Ra ATCC 25177 active stage; assay type: toxicity, cell-based, HCT-116; details: read-out: Selectivity Index; how it was run: as §1
[12] = Antitubercular activity against Mycobacterium tuberculosis H37Ra ATCC 25177 dormant stage measured on day 12 by XTT reduction menadione based two-fold dilution assay; assay type: functional; details: ATCC 25177, 288 h; how it was run: as §4
[13] = Selectivity index, ratio of GI50 for human HCT116 cells to MIC90 for Mycobacterium tuberculosis H37Ra ATCC 25177 dormant stage; assay type: toxicity, cell-based, HCT-116; details: read-out: Selectivity Index; how it was run: as §2
[14] = Cytotoxicity against human THP1 cells by MTT assay; assay type: toxicity, cell-based, THP-1; details: for GI90: thp-1
[15] = Cytotoxicity against human HCT116 cells by MTT assay; assay type: toxicity, cell-based, HCT-116; details: for GI90: hct-116
[16] = Antitubercular activity against Mycobacterium bovis BCG ATCC 35743 active stage measured on day 8 by nitrate reductase based two-fold dilution assay; assay type: functional, Mycobacterium bovis BCG str. ATCC 35743; details: Mycobacterium tuberculosis variant bovis BCG, ATCC 35743, 192 h
[17] = Antitubercular activity against Mycobacterium tuberculosis H37Ra ATCC 25177 dormant stage infected in human THP1 cells measured on day 12 by nitrate reductase assay; assay type: functional, THP-1; details: ATCC 25177, 288 h
[18] = Selectivity index, ratio of GI50 for human MCF7 cells to MIC90 for Mycobacterium tuberculosis H37Ra ATCC 25177 active stage; assay type: toxicity, cell-based; details: read-out: Selectivity Index; how it was run: as §1
[19] = Selectivity index, ratio of GI50 for human MCF7 cells to MIC90 for Mycobacterium bovis BCG ATCC 35743 dormant stage; assay type: toxicity, cell-based; details: read-out: Selectivity Index; how it was run: as §2
Escherichia coli [20] = assay: Growth inhibition of Escherichia coli at 30 ug/ml; assay type: functional; details: read-out: GI
Staphylococcus aureus [21] = assay: Growth inhibition of Staphylococcus aureus at 3 ug/ml; assay type: functional; details: read-out: GI; how it was run: as §3
[22] = Cytotoxicity against human MCF7 cells by MTT assay; assay type: toxicity, cell-based; details: for GI90: mcf7
[23] = Selectivity index, ratio of GI50 for human THP1 cells to MIC90 for Mycobacterium bovis BCG ATCC 35743 dormant stage; assay type: toxicity, cell-based, THP-1; details: read-out: Selectivity Index; how it was run: as §2
[24] = Selectivity index, ratio of GI50 for human MCF7 cells to MIC90 for Mycobacterium bovis BCG ATCC 35743 active stage; assay type: toxicity, cell-based; details: read-out: Selectivity Index; how it was run: as §1
Bacillus subtilis [25] = assay: Growth inhibition of Bacillus subtilis at 3 ug/ml; assay type: functional; details: read-out: GI; how it was run: as §3
Pseudomonas aeruginosa [26] = assay: Growth inhibition of Pseudomonas aeruginosa at 30 ug/ml; assay type: functional; details: read-out: GI
Staphylococcus aureus [27] = assay: Growth inhibition of Staphylococcus aureus at 10 ug/ml; assay type: functional; details: read-out: GI
[28] = Selectivity index, ratio of GI50 for human THP1 cells to MIC90 for Mycobacterium tuberculosis H37Ra ATCC 25177 dormant stage; assay type: toxicity, cell-based, THP-1; details: read-out: Selectivity Index; how it was run: as §2
Staphylococcus aureus [29] = assay: Growth inhibition of Staphylococcus aureus at 30 ug/ml; assay type: functional; details: read-out: GI
[30] = Selectivity index, ratio of GI50 for human HCT116 cells to MIC90 for Mycobacterium bovis BCG ATCC 35743 active stage; assay type: toxicity, cell-based, HCT-116; details: read-out: Selectivity Index; how it was run: as §1
Bacillus subtilis [31] = assay: Growth inhibition of Bacillus subtilis at 10 ug/ml; assay type: functional; details: read-out: GI
Escherichia coli [32] = assay: Growth inhibition of Escherichia coli at 10 ug/ml; assay type: functional; details: read-out: GI
[33] = Selectivity index, ratio of GI50 for human THP1 cells to MIC90 for Mycobacterium bovis BCG ATCC 35743 active stage; assay type: toxicity, cell-based, THP-1; details: read-out: Selectivity Index; how it was run: as §1

C/C(=N\Nc1nc(-c2ccccc2)cs1)c1sc(C)nc1C
selectivity ratio [1]: 4
selectivity ratio [2]: 6
inhibition of growth at 10 µg/mL (Pseudomonas aeruginosa [3]): 84%
inhibition of growth at 3 µg/mL (Escherichia coli [4]): 81.8%
IC50 [5]: 0.82 µg/mL (≈ 2.5 µM)
MIC90 [5]: 25.3 µg/mL (≈ 77.1 µM)
inhibition of growth at 30 µg/mL (Bacillus subtilis [6]): 79.9%
selectivity ratio [7]: 26
MIC90 [8]: 32.5 µg/mL (≈ 99.1 µM)
inhibition of growth at 3 µg/mL (Pseudomonas aeruginosa [9]): 81.8%
IC50 [10]: 3.81 µg/mL (≈ 11.6 µM)
MIC90 [10]: 17.2 µg/mL (≈ 52.4 µM)
selectivity ratio [11]: 4
IC50 [12]: 2 µg/mL (≈ 6.09 µM)
MIC90 [12]: 16.5 µg/mL (≈ 50.1 µM)
selectivity ratio [13]: 6
GI50 ([14]; THP1 cells): > 100 µg/mL
GI90 [14]: > 100 µg/mL
GI50 ([15]; HCT116 cells): > 100 µg/mL
GI90 [15]: > 100 µg/mL
IC50 [16]: 11.6 µg/mL (≈ 35.4 µM)
MIC90 [16]: 40.4 µg/mL (≈ 123 µM)
MIC90 [17]: 23.4 µg/mL (≈ 71.3 µM)
selectivity ratio [18]: 4
selectivity ratio [19]: 26
inhibition of growth at 30 µg/mL (Escherichia coli [20]): 82.3%
inhibition of growth at 3 µg/mL (Staphylococcus aureus [21]): 80.7%
GI50 ([22]; MCF7 cells): > 100 µg/mL
GI90 [22]: > 100 µg/mL
selectivity ratio [23]: 26
selectivity ratio [24]: 2
inhibition of growth at 3 µg/mL (Bacillus subtilis [25]): 79.2%
inhibition of growth at 30 µg/mL (Pseudomonas aeruginosa [26]): 82.4%
inhibition of growth at 10 µg/mL (Staphylococcus aureus [27]): 82.8%
selectivity ratio [28]: 6
inhibition of growth at 30 µg/mL (Staphylococcus aureus [29]): 81.3%
selectivity ratio [30]: 2
inhibition of growth at 10 µg/mL (Bacillus subtilis [31]): 81.5%
inhibition of growth at 10 µg/mL (Escherichia coli [32]): 83.7%
selectivity ratio [33]: 2

CC(=O)O[C@H]1C(=O)[C@@]2(C)[C@H]([C@H](OC(=O)c3ccccc3)[C@]3(O)C[C@H](OC(=O)[C@H](O)[C@@H](NC(=O)c4ccccc4)c4ccccc4)C(C)=C1C3(C)C)[C@]1(OC(C)=O)CO[C@@H]1C[C@@H]2O [PACLITAXEL]
GI90 [14]: 5.814 µg/mL (≈ 6.81 µM)
GI90 [15]: 5.21 µg/mL (≈ 6.1 µM)
GI90 [22]: 0.075 µg/mL (≈ 0.0878 µM)

CO[C@H]1/C=C/O[C@@]2(C)Oc3c(C)c(O)c4c(O)c(c(/C=N/N5CCN(C)CC5)c(O)c4c3C2=O)NC(=O)/C(C)=C\C=C\[C@H](C)[C@H](O)[C@@H](C)[C@@H](O)[C@@H](C)[C@H](OC(C)=O)[C@@H]1C [RIFAMPIN]
IC50 [5]: 0.51 µg/mL (≈ 0.62 µM)
MIC90 [5]: 0.51 µg/mL (≈ 0.62 µM)
MIC90 [8]: 0.5 µg/mL (≈ 0.608 µM)
IC50 [10]: 0.81 µg/mL (≈ 0.984 µM)
MIC90 [10]: 0.81 µg/mL (≈ 0.984 µM)
IC50 [12]: 0.75 µg/mL (≈ 0.911 µM)
MIC90 [12]: 0.75 µg/mL (≈ 0.911 µM)
GI90 [14]: > 100 µg/mL
GI90 [15]: > 100 µg/mL
IC50 [16]: 0.45 µg/mL (≈ 0.547 µM)
MIC90 [16]: 0.45 µg/mL (≈ 0.547 µM)
MIC90 [17]: 0.7 µg/mL (≈ 0.851 µM)
GI90 [22]: > 100 µg/mL
